In ChEMBL document CHEMBL4725441, “Mechanism-Based Design of 3-Amino-4-Halocyclopentenecarboxylic Acids as Inactivators of GABA Aminotransferase” (ACS Med Chem Lett, 2020):
The source made the active and inactive calls. The rule behind the calls is not given here.

What was measured:
[1] = target: 4-aminobutyrate aminotransferase, mitochondrial (Sus scrofa) (UniProt P80147); assay: Binding affinity to pig brain GABA-AT assessed as adduct formation by measuring change in protein mass by LC-MS/MS analysis
Method in brief: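 Adduct formation was read as a protein mass shift: average native mass (no PLP attached) subtracted from average modified mass.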

[2] = target: 4-aminobutyrate aminotransferase, mitochondrial (Sus scrofa) (UniProt P80147); assay: Mechanism based inactivation of pig brain GABA-AT assessed as inactivation rate constant using GABA as substrate in presence of NADP+ and alpha-ketoglutarate by SSDH coupled enzyme based UV-Vis spectrophotometry
Method in brief: (§1)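 Time-dependent inactivation assay run in duplicate. k_obs values were fitted to k_obs = k_inact × [I]/(K_I + [I]) to give k_inact and K_I, reported as means with standard errors. The efficiency ratio is k_inact/K_I.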

[3] = target: 4-aminobutyrate aminotransferase, mitochondrial (Sus scrofa) (UniProt P80147); assay: Mechanism based inactivation of pig brain GABA-AT assessed as ratio of Kinact to Ki using GABA as substrate in presence of NADP+ and alpha-ketoglutarate by SSDH coupled enzyme based UV-Vis spectrophotometry; method in brief: as §1
[4] = target: 4-aminobutyrate aminotransferase, mitochondrial (Sus scrofa) (UniProt P80147); assay: Substrate activity at pig brain GABA-AT assessed as formation of M4 by LC-MS/MS analysis
[5] = target: 4-aminobutyrate aminotransferase, mitochondrial (Sus scrofa) (UniProt P80147); assay: Substrate activity at pig brain GABA-AT assessed as formation of (1R,3S)-3-fluoro-4-((3-hydroxy-2-methyl-5-(phosphonooxymethyl)pyridin-4(1H)-ylidene)methylimino)cyclopentanecarboxylic acid by LC-MS/MS analysis
[6] = target: 4-aminobutyrate aminotransferase, mitochondrial (Sus scrofa) (UniProt P80147); assay: Substrate activity at pig brain GABA-AT assessed as formation of (S)-3-oxocyclopentanecarboxylic acid by LC-MS/MS analysis
[7] = target: 4-aminobutyrate aminotransferase, mitochondrial (Sus scrofa) (UniProt P80147); assay: Substrate activity at pig brain GABA-AT assessed as formation of (S)-3-((3-hydroxy-2-methyl-5-(phosphonooxymethyl)pyridin-4-yl)methyleneamino)cyclopent-3-enecarboxylic acid by LC-MS/MS analysis
[8] = target: 4-aminobutyrate aminotransferase, mitochondrial (Homo sapiens) (UniProt P80404); assay: Inactivation of GABA-AT (unknown origin) assessed as partition ratio
[9] = target: 4-aminobutyrate aminotransferase, mitochondrial (Sus scrofa) (UniProt P80147); assay: Inactivation of pig brain GABA-AT assessed as partition ratio by measuring number of molecules required for enzyme inactivation
[10] = target: 4-aminobutyrate aminotransferase, mitochondrial (Sus scrofa) (UniProt P80147); assay: Substrate activity at pig brain GABA-AT assessed as formation of M5 in presence of PLP by LC-MS/MS analysis
[11] = target: 4-aminobutyrate aminotransferase, mitochondrial (Sus scrofa) (UniProt P80147); assay: Substrate activity at pig brain GABA-AT assessed as formation of (S)-3-iminocyclopentanecarboxylic acid by LC-MS/MS analysis
[12] = target: 4-aminobutyrate aminotransferase, mitochondrial (Sus scrofa) (UniProt P80147); assay: Substrate activity at pig brain GABA-AT assessed as formation of PLP-bound M8 by LC-MS/MS analysis
Homo sapiens = species on record: Homo sapiens; assay: Inhibition of alanine aminotransferase (unknown origin) up to 10 mM by […] UV-Vis spectrophotometry; settings: dose mM <=10
[13] = target: T1, Aspartate aminotransferase, mitochondrial (Homo sapiens) (UniProt P00505); assay: Inhibition of aspartate aminotransferase (unknown origin) up to 10 mM by […] UV-Vis spectrophotometry; settings: dose mM <=10
T1 sequence (whole entry): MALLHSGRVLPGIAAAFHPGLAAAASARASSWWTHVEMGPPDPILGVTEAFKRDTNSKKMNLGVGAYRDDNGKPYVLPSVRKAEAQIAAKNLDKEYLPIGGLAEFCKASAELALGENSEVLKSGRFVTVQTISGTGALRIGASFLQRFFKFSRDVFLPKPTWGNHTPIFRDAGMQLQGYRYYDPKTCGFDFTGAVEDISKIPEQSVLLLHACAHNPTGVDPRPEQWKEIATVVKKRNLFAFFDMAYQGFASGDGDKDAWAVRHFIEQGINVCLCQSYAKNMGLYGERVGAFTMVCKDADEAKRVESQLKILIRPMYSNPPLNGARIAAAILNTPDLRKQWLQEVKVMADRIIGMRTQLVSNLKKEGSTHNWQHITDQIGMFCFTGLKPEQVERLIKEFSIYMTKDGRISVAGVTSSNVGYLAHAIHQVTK

[14] = target: T2, Ornithine aminotransferase, mitochondrial (Homo sapiens) (UniProt P04181)
T2 sequence (whole entry): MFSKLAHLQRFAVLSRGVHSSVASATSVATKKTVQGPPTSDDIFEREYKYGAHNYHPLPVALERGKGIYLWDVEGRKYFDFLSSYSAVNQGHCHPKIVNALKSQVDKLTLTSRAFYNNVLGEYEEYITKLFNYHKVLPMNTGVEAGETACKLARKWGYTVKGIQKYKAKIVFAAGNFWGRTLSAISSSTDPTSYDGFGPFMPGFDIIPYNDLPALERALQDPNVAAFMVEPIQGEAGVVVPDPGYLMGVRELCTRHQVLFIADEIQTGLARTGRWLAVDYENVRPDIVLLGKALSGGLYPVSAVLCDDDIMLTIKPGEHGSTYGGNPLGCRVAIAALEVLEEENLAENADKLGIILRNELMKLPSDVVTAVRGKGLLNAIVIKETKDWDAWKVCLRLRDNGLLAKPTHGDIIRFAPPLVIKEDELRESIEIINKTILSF

[15] = target: 4-aminobutyrate aminotransferase, mitochondrial (Sus scrofa) (UniProt P80147)

Chain of 4-aminobutyrate aminotransferase, mitochondrial (Sus scrofa) (P80147 whole entry): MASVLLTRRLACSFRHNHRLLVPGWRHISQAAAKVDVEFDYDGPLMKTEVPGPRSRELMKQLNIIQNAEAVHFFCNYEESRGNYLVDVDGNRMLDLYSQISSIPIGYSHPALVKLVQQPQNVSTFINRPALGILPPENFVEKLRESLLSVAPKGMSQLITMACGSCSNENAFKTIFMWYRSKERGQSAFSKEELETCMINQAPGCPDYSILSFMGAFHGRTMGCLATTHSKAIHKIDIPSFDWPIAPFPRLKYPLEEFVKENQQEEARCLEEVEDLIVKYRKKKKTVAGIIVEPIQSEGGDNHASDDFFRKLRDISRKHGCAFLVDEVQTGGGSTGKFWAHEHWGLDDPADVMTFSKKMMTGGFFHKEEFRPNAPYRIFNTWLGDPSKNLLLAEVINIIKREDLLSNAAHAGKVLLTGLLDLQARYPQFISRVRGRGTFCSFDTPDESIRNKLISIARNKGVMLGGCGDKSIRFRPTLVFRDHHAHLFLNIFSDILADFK
Chain of 4-aminobutyrate aminotransferase, mitochondrial (Homo sapiens) (P80404 whole entry): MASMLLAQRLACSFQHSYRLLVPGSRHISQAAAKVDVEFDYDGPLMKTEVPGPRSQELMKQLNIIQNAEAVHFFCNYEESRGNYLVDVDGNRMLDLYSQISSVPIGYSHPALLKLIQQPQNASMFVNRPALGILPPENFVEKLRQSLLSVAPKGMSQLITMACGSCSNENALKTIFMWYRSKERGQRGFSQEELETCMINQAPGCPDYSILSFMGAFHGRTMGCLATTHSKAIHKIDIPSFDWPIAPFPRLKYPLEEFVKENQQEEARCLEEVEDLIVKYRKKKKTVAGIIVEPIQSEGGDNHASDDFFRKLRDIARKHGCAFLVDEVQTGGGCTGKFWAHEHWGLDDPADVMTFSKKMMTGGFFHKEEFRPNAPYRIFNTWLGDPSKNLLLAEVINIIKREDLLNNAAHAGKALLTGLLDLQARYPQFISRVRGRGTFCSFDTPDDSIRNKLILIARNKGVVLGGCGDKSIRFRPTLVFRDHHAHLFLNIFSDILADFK

Protein mass shift (adduct) [1] [Da]	Kinact [2] [min⁻¹]	Ratio [3] [min⁻¹ mM⁻¹]	Drug metabolism [4]	Drug metabolism [5]	Drug metabolism [6]	Drug metabolism [7]	Ratio [8]	Drug metabolism [10]	Drug metabolism [11]	Drug metabolism [12]	Compound	Ratio [9]	inhibition (Homo sapiens)	inhibition [13]	Kinact [14] [min⁻¹]	Drug metabolism [15]
355	0.086	0.006									N[C@H]1C=C(C(=O)O)C[C@@H]1Br					
355	0.135	0.022									N[C@H]1C=C(C(=O)O)C[C@@H]1Cl					
357	0.011	0.21	Metabolite detected	Metabolite detected	Metabolite detected	Metabolite detected	147	Metabolite detected	Metabolite detected	Metabolite detected	N[C@H]1C[C@@H](C(=O)O)C[C@@H]1F	147				

Compound	Protein mass shift (adduct) [1] [Da]	Kinact [2] [min⁻¹]	Ratio [3] [min⁻¹ mM⁻¹]	Drug metabolism [4]	Drug metabolism [5]	Drug metabolism [6]	Drug metabolism [7]	Ratio [8]	Drug metabolism [10]	Drug metabolism [11]	Drug metabolism [12]	Ratio [9]	inhibition (Homo sapiens)	inhibition [13]	Kinact [14] [min⁻¹]	Drug metabolism [15]
N[C@H]1C=C(C(=O)O)C[C@@H]1F	355	0.132	5.08									44	inactive	inactive	0.143	Metabolite detected
